Source: ChEMBL document CHEMBL5724801, “EUbOPEN Chemogenomics Library - Multiplex” (2024)
Values joined by “and” are separate entries in the source; they are usually repeats but may differ in a detail not shown here. Equal values may be shown once.

Test system: HEK-293T
Experiment: Multiplex assay against HEK293T
Format: toxicity, cell-based
Details: human
How it was run: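 Per cents of healthy-nucleus cells form the tubulin, mitochondrial-mass and membrane-permeability phenotype values. Live cells were stained at seeding with Hoechst33342, BioTracker Green Microtubule Cytoskeleton Dye, MitoTracker Red and Annexin V Alexa Fluor 680. After compound addition they were imaged on a CQ1 microscope at 37°C and 5% CO2, and CellPathfinder machine-learning gating split them into Hoechst high-intensity objects or normal cells, normal cells into healthy, pyknosed or fragmented nuclei, and pyknosed cells into mitotic or apoptotic.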

[1] = 12 h, 1 µM, compound concentration 1 uM
[2] = 12 h, 10 µM, compound concentration 10 uM
[3] = 24 h, 1 µM, compound concentration 1 uM
[4] = 24 h, 10 µM, compound concentration 10 uM
[5] = 48 h, 1 µM, compound concentration 1 uM
[6] = 48 h, 10 µM, compound concentration 10 uM

## Cc1nc2ccc(Oc3ccc(F)cc3)cc2c(=O)n1C[C@H]1CCCN(C(C)C)C1.Cl
[1]
  Population Apoptotic (%): 40% and 61%
  Population Fragmented Nuclei (%): 7% and 5%
  Population Healthy Nuclei (%): 80% and 70%
  Population Membrane Permeable-Phenotype (%): 0%
  Population Mitochondria Different-Phenotype (%): 50% and 69%
  Population Mitotic Cells (%): 60% and 38%
  Population Normal (%): 93% and 72%
  Population Pyknosed Nuclei (%): 11% and 24%
  Population Tubulin-Different-Phenotype (%): 42% and 34%
  Total Cell Count: 381 and 204
[2]
  Population Apoptotic (%): 54% and 61%
  Population Fragmented Nuclei (%): 7% and 8%
  Population Healthy Nuclei (%): 78% and 74%
  Population Hoechst High Intensity Objects (%): 17% and 20%
  Population Membrane Permeable-Phenotype (%): 0%
  Population Mitochondria Different-Phenotype (%): 81% and 94%
  Population Mitotic Cells (%): 45% and 38%
  Population Normal (%): 82% and 79%
  Population Pyknosed Nuclei (%): 13% and 17%
  Population Tubulin-Different-Phenotype (%): 76% and 73%
  Total Cell Count: 405 and 310
[3]
  Population Apoptotic (%): 31% and 37%
  Population Fragmented Nuclei (%): 11%
  Population Healthy Nuclei (%): 80% and 72%
  Population Membrane Permeable-Phenotype (%): 0%
  Population Mitochondria Different-Phenotype (%): 36% and 52%
  Population Mitotic Cells (%): 68% and 62%
  Population Normal (%): 95% and 77%
  Population Pyknosed Nuclei (%): 8% and 16%
  Population Tubulin-Different-Phenotype (%): 27% and 20%
  Total Cell Count: 553 and 281
[4]
  Population Apoptotic (%): 49% and 68%
  Population Fragmented Nuclei (%): 10% and 11%
  Population Healthy Nuclei (%): 73% and 75%
  Population Hoechst High Intensity Objects (%): 12% and 23%
  Population Membrane Permeable-Phenotype (%): 3% and 0%
  Population Mitochondria Different-Phenotype (%): 67% and 88%
  Population Mitotic Cells (%): 50% and 31%
  Population Normal (%): 87% and 76%
  Population Pyknosed Nuclei (%): 15% and 12%
  Population Tubulin-Different-Phenotype (%): 70% and 68%
  Total Cell Count: 525 and 334
[5]
  Population Apoptotic (%): 27% and 60%
  Population Fragmented Nuclei (%): 19% and 13%
  Population Healthy Nuclei (%): 75% and 80%
  Population Hoechst High Intensity Objects (%): 1% and 7%
  Population Membrane Permeable-Phenotype (%): 1% and 0%
  Population Mitochondria Different-Phenotype (%): 22% and 36%
  Population Mitotic Cells (%): 72% and 39%
  Population Normal (%): 98% and 92%
  Population Pyknosed Nuclei (%): 5% and 6%
  Population Tubulin-Different-Phenotype (%): 14%
  Total Cell Count: 901 and 380
[6]
  Population Apoptotic (%): 47% and 67%
  Population Fragmented Nuclei (%): 15% and 17%
  Population Healthy Nuclei (%): 74% and 72%
  Population Hoechst High Intensity Objects (%): 11% and 22%
  Population Membrane Permeable-Phenotype (%): 2% and 0%
  Population Mitochondria Different-Phenotype (%): 60% and 69%
  Population Mitotic Cells (%): 52% and 32%
  Population Normal (%): 88% and 78%
  Population Pyknosed Nuclei (%): 9%
  Population Tubulin-Different-Phenotype (%): 62% and 58%
  Total Cell Count: 754 and 459

## CN1CC[C@@]23CCCC[C@@H]2[C@@H]1Cc1ccc(O)cc13.O=C(O)C(O)C(O)C(=O)O
[1]
  Population Apoptotic (%): 5.07% and 6.25%
  Population Fragmented Nuclei (%): 0% and 2.38%
  Population Healthy Nuclei (%): 61.34% and 21.43%
  Population Hoechst High Intensity Objects (%): 0.28% and 0.59%
  Population Membrane Permeable-Phenotype (%): 0%
  Population Mitochondria Different-Phenotype (%): 31.51% and 13.89%
  Population Mitotic Cells (%): 94.93% and 93.75%
  Population Normal (%): 99.72% and 99.41%
  Population Pyknosed Nuclei (%): 38.66% and 76.19%
  Total Cell Count: 358 and 169
[2]
  Population Apoptotic (%): 7.34% and 9.57%
  Population Fragmented Nuclei (%): 0.33% and 1.28%
  Population Healthy Nuclei (%): 63.93% and 25%
  Population Hoechst High Intensity Objects (%): 0%
  Population Membrane Permeable-Phenotype (%): 0% and 2.56%
  Population Mitochondria Different-Phenotype (%): 30.77%
  Population Mitotic Cells (%): 92.66% and 90.43%
  Population Normal (%): 100%
  Population Pyknosed Nuclei (%): 35.74% and 73.72%
  Total Cell Count: 305 and 156
[3]
  Population Apoptotic (%): 13.27% and 11.22%
  Population Fragmented Nuclei (%): 1.37% and 2.04%
  Population Healthy Nuclei (%): 83.74% and 47.96%
  Population Hoechst High Intensity Objects (%): 0.15% and 0.51%
  Population Membrane Permeable-Phenotype (%): 1.27% and 3.19%
  Population Mitochondria Different-Phenotype (%): 9.98% and 11.7%
  Population Mitotic Cells (%): 86.73% and 88.78%
  Population Normal (%): 99.85% and 99.49%
  Population Tubulin-Different-Phenotype (%): 6.17% and 3.19%
[4]
  Population Apoptotic (%): 10.81% and 11.46%
  Population Fragmented Nuclei (%): 0.62% and 0.67%
  Population Healthy Nuclei (%): 76.45% and 35.33%
  Population Hoechst High Intensity Objects (%): 0%
  Population Membrane Permeable-Phenotype (%): 0.54% and 0%
  Population Mitochondria Different-Phenotype (%): 20.54% and 11.32%
  Population Mitotic Cells (%): 89.19% and 88.54%
  Population Normal (%): 100%
  Population Pyknosed Nuclei (%): 22.93% and 64%
  Population Tubulin-Different-Phenotype (%): 12.16% and 9.43%
[5]
  Population Fragmented Nuclei (%): 4.07% and 2.37%
  Population Healthy Nuclei (%): 87.05% and 78.04%
  Population Hoechst High Intensity Objects (%): 0%
  Population Membrane Permeable-Phenotype (%): 3.59% and 4.18%
  Population Mitochondria Different-Phenotype (%): 11.36% and 7.6%
  Population Mitotic Cells (%): 97.89% and 83.33%
  Population Normal (%): 100%
  Population Pyknosed Nuclei (%): 8.89% and 19.58%
[6]
  Population Fragmented Nuclei (%): 2.47% and 1.7%
  Population Healthy Nuclei (%): 87.64% and 68.94%
  Population Hoechst High Intensity Objects (%): 0%
  Population Membrane Permeable-Phenotype (%): 5.64% and 3.09%
  Population Mitochondria Different-Phenotype (%): 15.29% and 22.84%
  Population Mitotic Cells (%): 95.19% and 81.16%
  Population Normal (%): 100%
  Population Pyknosed Nuclei (%): 9.89% and 29.36%

## COc1ccc(CC(=O)NC(N/C(=N/C#N)Nc2cccc3ncccc23)C(C)(C)C)cc1OC (centres undefined)
[1]
  Population Apoptotic (%): 11.97% and 9.68%
  Population Fragmented Nuclei (%): 1.67% and 3.75%
  Population Hoechst High Intensity Objects (%): 0%
  Population Membrane Permeable-Phenotype (%): 0.47% and 3.33%
  Population Mitochondria Different-Phenotype (%): 42.45% and 26.67%
  Population Mitotic Cells (%): 88.03% and 90.32%
  Population Normal (%): 100%
  Population Pyknosed Nuclei (%): 39.44% and 77.5%
  Total Cell Count: 360 and 160
[2]
  Population Apoptotic (%): 8.97% and 14.85%
  Population Fragmented Nuclei (%): 3.73% and 3.91%
  Population Healthy Nuclei (%): 51.24% and 17.19%
  Population Hoechst High Intensity Objects (%): 0.31% and 0%
  Population Membrane Permeable-Phenotype (%): 0.61% and 9.09%
  Population Mitochondria Different-Phenotype (%): 26.67% and 22.73%
  Population Mitotic Cells (%): 91.03% and 85.15%
  Population Normal (%): 99.69% and 100%
  Population Pyknosed Nuclei (%): 45.03% and 78.91%
  Total Cell Count: 323 and 128
[3]
  Population Apoptotic (%): 11.48% and 16.07%
  Population Fragmented Nuclei (%): 1.83% and 3.87%
  Population Healthy Nuclei (%): 75.87% and 34.25%
  Population Hoechst High Intensity Objects (%): 0.36% and 0%
  Population Membrane Permeable-Phenotype (%): 1.45% and 0%
  Population Mitochondria Different-Phenotype (%): 14.46% and 11.29%
  Population Mitotic Cells (%): 88.52% and 83.93%
  Population Normal (%): 99.64% and 100%
  Population Pyknosed Nuclei (%): 22.3% and 61.88%
  Population Tubulin-Different-Phenotype (%): 13.49% and 12.9%
[4]
  Population Apoptotic (%): 21.15% and 27.45%
  Population Fragmented Nuclei (%): 2.03% and 2.01%
  Population Healthy Nuclei (%): 74.55% and 29.53%
  Population Hoechst High Intensity Objects (%): 0.22% and 0%
  Population Membrane Permeable-Phenotype (%): 0.91% and 2.27%
  Population Mitochondria Different-Phenotype (%): 18.73% and 22.73%
  Population Mitotic Cells (%): 78.85% and 72.55%
  Population Normal (%): 99.78% and 100%
  Population Pyknosed Nuclei (%): 23.42% and 68.46%
  Population Tubulin-Different-Phenotype (%): 20.54% and 18.18%
  Total Cell Count: 445 and 149
[5]
  Population Apoptotic (%): 8.22% and 21.13%
  Population Fragmented Nuclei (%): 2.43% and 3.09%
  Population Healthy Nuclei (%): 87.12% and 60.31%
  Population Hoechst High Intensity Objects (%): 0.07% and 0%
  Population Membrane Permeable-Phenotype (%): 5.75% and 0%
  Population Mitochondria Different-Phenotype (%): 13.8% and 32.48%
  Population Mitotic Cells (%): 91.78% and 78.87%
  Population Normal (%): 99.93% and 100%
[6]
  Population Fragmented Nuclei (%): 2.78% and 2.07%
  Population Healthy Nuclei (%): 86.6% and 61.14%
  Population Hoechst High Intensity Objects (%): 0.1% and 0%
  Population Membrane Permeable-Phenotype (%): 4.76% and 3.39%
  Population Mitochondria Different-Phenotype (%): 22.86% and 38.98%
  Population Mitotic Cells (%): 93.2% and 77.46%
  Population Normal (%): 99.9% and 100%
